Results pooled from the literature.
Adora2a: Adenosine receptor A2a (Adora2a, Rattus norvegicus, UniProt P30543)
AGTR2: Type-2 angiotensin II receptor (AGTR2, Homo sapiens, UniProt P50052)

SMILES | target | assay | system | setting | Ki
CCCCN1CCCn2c1nc1c2c(=O)n(CCC)c(=O)n1CCC | Adora2a | ligand displacement, radioligand | – | cell membranes | 300 nM
CCC(C)[C@H](NC(=O)c1ccc(C)c(C(=O)N(C)Cc2ccccc2)c1)C(=O)O (stereo in doubt) | AGTR2 | ligand displacement in cells, radioligand | – | – | 7600 nM
C#CCN1CCCn2c1nc1c2c(=O)n(C)c(=O)n1C | Adora2a | ligand displacement, radioligand | – | cell membranes | 7400 nM
COc1cccc(-c2c(C#N)c(N)nc(SCc3cccc(C)n3)c2C#N)c1 | Adora2a | ligand displacement, radioligand | – | cell membranes | 48.3 nM
CCC(C)[C@H](NC(=O)c1ccc(C(=O)N(Cc2ccccc2)Cc2ccccc2)cc1)C(=O)O (stereo in doubt) | AGTR2 | ligand displacement in cells, radioligand | – | – | 35000 nM
CCCCn1c(=O)c2[nH]c(C34CC5CC(CC3C5)C4)nc2n(CCCO)c1=O | Adora2a | ligand displacement, radioligand | – | cell membranes | 371 nM
COc1ccc(-c2c(C#N)c(N)nc(SCc3cccc(C)n3)c2C#N)cc1 | Adora2a | ligand displacement, radioligand | – | cell membranes | 48 nM
CCC(C)[C@H](NC(=O)c1ccc(C(=O)N(C)Cc2ccccc2)cc1)C(=O)O (stereo in doubt) | AGTR2 | ligand displacement in cells, radioligand | – | – | > 100000 nM
Cc1cc(C)c2c(c1)[C@@H](N(Cc1cc(C(F)(F)F)cc(C(F)(F)F)c1)c1nnn(C)n1)CCCN2C[C@H]1CC[C@H](C(=O)O)CC1 | Cytochrome P450 2B6 (CYP2B6, Homo sapiens, UniProt P20813) | enzyme activity, inhibitor | human, liver microsomes | pH 7.4 | 6300 nM
CCC(C)[C@H](NC(=O)c1cccc(C(=O)N(CC)CC)c1)C(=O)O (stereo in doubt) | AGTR2 | ligand displacement in cells, radioligand | – | – | 22000 nM
N#Cc1c(N)nc2sc(C(N)=O)c(N)c2c1-c1ccc2c(c1)OCO2 | Adora2a | ligand displacement, radioligand | – | cell membranes | 1060 nM
CCCCN1CCCn2c1nc1c2c(=O)n(C)c(=O)n1C | Adora2a | ligand displacement, radioligand | – | cell membranes | 1750 nM
Oc1ccccc1OCc1nn2c(-c3cccc(Br)c3)nnc2s1 | Urease (Canavalia ensiformis, UniProt P07374) | enzyme activity, inhibitor | – | – | 2250 nM
CCC(C)N1CCCn2c1nc1c2c(=O)n(C)c(=O)n1C (stereo not shown) | Adora2a | ligand displacement, radioligand | – | cell membranes | 4640 nM
O=C1c2ccccc2CCCN1CCCCN1CCN(c2ccccn2)CC1 | D(1A) dopamine receptor (DRD1, Homo sapiens, UniProt P21728) | cell-free assay, radioligand | – | – | 1260 nM
CCc1ccc(C(=O)N[C@H](C(=O)O)C(C)CC)cc1C(=O)N(CC)Cc1ccccc1 (stereo in doubt) | AGTR2 | ligand displacement in cells, radioligand | – | – | 8300 nM
COc1ccc(-c2c(C#N)c(N)nc(SCC(N)=O)c2C#N)cc1 | Adora2a | ligand displacement, radioligand | – | cell membranes | 1470 nM
CCCCOC(=O)NS(=O)(=O)c1sc(CC(C)C)cc1-c1ccc(OC(F)(F)F)c(Cn2ccnc2)c1 | AGTR2 | ligand displacement, radioligand | – | cell membranes | 280 nM
CCc1nc2cc(OCCCCN3CCC(c4cccc(Cl)c4Cl)CC3)ccc2s1 | Sodium-dependent serotonin transporter (SLC6A4, Homo sapiens, UniProt P31645) | ligand displacement, radioligand | – | – | 580 nM
CCCCCN1CCCn2c1nc1c2c(=O)n(C)c(=O)n1C | Adora2a | ligand displacement, radioligand | – | cell membranes | 3060 nM
CCc1ccc(C(=O)N[C@H](C(=O)O)C(C)CC)cc1C(=O)N(C)Cc1ccccc1 (stereo in doubt) | AGTR2 | ligand displacement in cells, radioligand | – | – | 16000 nM
CN1CCCn2c1nc1c2c(=O)n(C)c(=O)n1C | Adora2a | ligand displacement, radioligand | – | cell membranes | 4300 nM
COc1ccc(-c2c(C#N)c(N)nc3sc(C(N)=O)c(N)c23)cc1 | Adora2a | ligand displacement, radioligand | – | cell membranes | 561 nM
C=CCN1CCCn2c1nc1c2c(=O)n(C)c(=O)n1C | Adora2a | ligand displacement, radioligand | – | cell membranes | 2620 nM
CCC(C)[C@H](NC(=O)c1cccc(C(=O)N(CC)Cc2ccccc2)c1)C(=O)O (stereo in doubt) | AGTR2 | ligand displacement in cells, radioligand | – | – | 11000 nM
